According to ChEMBL document CHEMBL1641479, “2-Substituted (S)-2-(3,3-dimethyl-1-oxo-10,10a-dihydroimidazo[1,5-b]isoquinolin-2(1H,3H,5H)-yl)acetic acids: Conformational prediction, synthesis, anti-thrombotic and vasodilative evaluation” (Bioorg Med Chem, 2011):
“And” between values parts separate entries of the source, which are not always exact repeats. Equal entries are not always repeated. Square brackets hold non-standard residues; d marks the D form. Peptide text beside a SMILES is read from it. Tic = O=C(O)[C@@H]1Cc2ccccc2CN1

Key:
[1] = Antiplatelet activity against pig platelet assessed as inhibition of ADP-induced platelet aggregation at 10 uM by spectrophotometry; format: functional; details: Sus scrofa
Method in brief: (§1)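 Pig blood (six pigs) spun 1000 rpm 10 min for PRP, then 1500 rpm 10 min for PPP; PRP adjusted to 2×10^8 platelets/mL with autologous PPP. Compound (final 100 µM to 1 nM, diluted in NS from DMSO/NS stock) or NS added, then inducer at final PAF 0.1 µM, ADP 10 µM, AA 350 µM or thrombin 0.1 U/mL.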

[2] = Antiplatelet activity against pig platelet assessed as inhibition of arachidonic acid-induced platelet aggregation at 10 uM by spectrophotometry; format: functional; details: Sus scrofa; method in brief: as §1
[3] = Antiplatelet activity against pig platelet assessed as inhibition of PAF-induced platelet aggregation at 10 uM by spectrophotometry; format: functional; details: Sus scrofa; method in brief: as §1
[4] = Antiplatelet activity against pig platelet assessed as inhibition of thrombin-induced platelet aggregation at 10 uM by spectrophotometry; format: functional; details: Sus scrofa; method in brief: as §1
Aorta = assay: Inhibition of noradrenaline-induced contraction in Wistar rat thoracic aortic ring assessed as vasorelaxant activity at 300 uM treated after noradrenaline challenge; format: functional; parameters: scale not given: the % may be the effect or the level left
Method in brief: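 Male Wistar rats, 250–300 g, were decapitated and aortic strips were mounted in 37 °C Krebs solution (pH 7.4) gassed with 95% O2/5% CO2, connected to a tension transducer. Strips were contracted with 59 µM noradrenaline, washed, stabilised 30 min, then re-contracted with 59 µM noradrenaline. At peak contraction, compound in ethanol or ethanol alone was added and relaxation was recorded.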

Rattus norvegicus [5] = assay: Antithrombotic activity in Wistar rat assessed as thrombus weight at 15 umol/kg, iv (reference value: 25.99 +/- 2.41 mg); format: functional
Rattus norvegicus [6] = assay: Antithrombotic activity in Wistar rat assessed as thrombus weight at 15 umol/kg, iv (reference value: 28.54 +/- 2.62 mg); format: functional
[7] = Antiplatelet activity against pig platelet assessed as inhibition of ADP-induced platelet aggregation by spectrophotometry; format: functional, cell-based; details: Sus scrofa; method in brief: as §1
[8] = Antiplatelet activity against pig platelet assessed as inhibition of arachidonic acid-induced platelet aggregation by spectrophotometry; format: functional, cell-based; details: Sus scrofa; method in brief: as §1
[9] = Antiplatelet activity against pig platelet assessed as inhibition of PAF-induced platelet aggregation by spectrophotometry; format: functional, cell-based; details: Sus scrofa; method in brief: as §1
[10] = Antiplatelet activity against pig platelet assessed as inhibition of thrombin-induced platelet aggregation by spectrophotometry; format: functional, cell-based; details: Sus scrofa; method in brief: as §1
Rattus norvegicus [11] = assay: Antithrombotic activity in Wistar rat assessed as thrombus weight at 10 nmol/kg, iv (reference value: 24.09 +/- 2.33 mg); format: functional

COC(=O)[C@H](CS)N1C(=O)[C@@H]2Cc3ccccc3CN2C1(C)C
inhibition at 10 µM [1]: 68.9%
inhibition at 10 µM [2]: 60.7%
inhibition at 10 µM [3]: 53.7%
inhibition at 10 µM [4]: 30.8%
Activity (Aorta): 96.3%
Activity (Rattus norvegicus [5]): 12.9 mg

COC(=O)[C@H](C)N1C(=O)[C@@H]2Cc3ccccc3CN2C1(C)C
inhibition at 10 µM [1]: 10.2%
inhibition at 10 µM [2]: 40.5%
inhibition at 10 µM [3]: 46.3%
inhibition at 10 µM [4]: 11.7%
Activity (Aorta): 34.1%
Activity (Rattus norvegicus [5]): 22.51 mg

O=C(O)CNC(=O)[C@@H]1Cc2ccccc2CN1 (H-[Tic]-Gly-OH)
Activity (Rattus norvegicus [6]): 20.24 mg

CC1(C)N2Cc3ccccc3C[C@H]2C(=O)N1[C@@H](CCC(=O)O)C(=O)O
IC50 [7]: 248 nM
IC50 [8]: 388 nM
IC50 [9]: 695 nM
IC50 [10]: 808 nM
Activity (Rattus norvegicus [11]): 18.57 mg
Activity (Aorta): 4.33%

NCCCC[C@H](NC(=O)[C@@H]1Cc2ccccc2CN1)C(=O)O (H-[Tic]-Lys-OH)
Activity (Rattus norvegicus [6]): 21.28 mg

CC(C)[C@H](NC(=O)[C@@H]1Cc2ccccc2CN1)C(=O)O (H-[Tic]-Val-OH)
Activity (Rattus norvegicus [6]): 19.2 mg

CC1(C)N2Cc3ccccc3C[C@H]2C(=O)N1[C@@H](CCCCN)C(=O)O
IC50 [7]: 191 nM
IC50 [8]: 313 nM
IC50 [9]: 561 nM
IC50 [10]: 652 nM
Activity (Rattus norvegicus [11]): 14.98 mg
Activity (Aorta): 12.01%

N=C(N)NCCC[C@H](NC(=O)[C@@H]1Cc2ccccc2CN1)C(=O)O (H-[Tic]-Arg-OH)
Activity (Rattus norvegicus [6]): 18.73 mg

CC(C)C[C@H](NC(=O)[C@@H]1Cc2ccccc2CN1)C(=O)O (H-[Tic]-Leu-OH)
Activity (Rattus norvegicus [6]): 20.23 mg

NC(=O)C[C@H](NC(=O)[C@@H]1Cc2ccccc2CN1)C(=O)O (H-[Tic]-Asn-OH)
Activity (Rattus norvegicus [6]): 20.24 mg

O=C(O)[C@H](Cc1ccccc1)NC(=O)[C@@H]1Cc2ccccc2CN1 (H-[Tic]-Phe-OH)
Activity (Rattus norvegicus [6]): 19.11 mg

O=C(O)[C@H](Cc1cc2ccccc2[nH]1)NC(=O)[C@@H]1Cc2ccccc2CN1
IC50 [7]: 120 nM
IC50 [8]: 374 nM
IC50 [9]: 668 nM
IC50 [10]: 234 nM
Activity (Rattus norvegicus [6]): 21.3 mg

CCC(C)[C@@H](C(=O)OC)N1C(=O)[C@@H]2Cc3ccccc3CN2C1(C)C (stereo not given in full)
inhibition at 10 µM [1]: 48.2%
inhibition at 10 µM [2]: 49.4%
inhibition at 10 µM [3]: 51.3%
inhibition at 10 µM [4]: 60.9%
Activity (Aorta): 99%
Activity (Rattus norvegicus [5]): 13.32 mg

COC(=O)[C@H](C(C)O)N1C(=O)[C@@H]2Cc3ccccc3CN2C1(C)C (stereo not given in full)
inhibition at 10 µM [1]: 46.3%
inhibition at 10 µM [2]: 45%
inhibition at 10 µM [3]: 59.9%
inhibition at 10 µM [4]: 57.2%
Activity (Aorta): 35.21%
Activity (Rattus norvegicus [5]): 20.01 mg

CC1(C)N2Cc3ccccc3C[C@H]2C(=O)N1[C@@H](CS)C(=O)O
IC50 [7]: 180 nM
IC50 [8]: 299 nM
IC50 [9]: 535 nM
IC50 [10]: 622 nM
Activity (Rattus norvegicus [11]): 14.36 mg
Activity (Aorta): 16.57%

O=C(O)[C@H](Cc1ccc(O)cc1)NC(=O)[C@@H]1Cc2ccccc2CN1 (H-[Tic]-Tyr-OH)
Activity (Rattus norvegicus [6]): 19.31 mg

CC1(C)N(CC(=O)O)C(=O)[C@@H]2Cc3ccccc3CN21
IC50 [7]: 173 nM
IC50 [8]: 290 nM
IC50 [9]: 519 nM
IC50 [10]: 604 nM
Activity (Rattus norvegicus [11]): 14.39 mg and 13.89 mg
Activity (Aorta): 21.11%

CCC(C)[C@H](NC(=O)[C@@H]1Cc2ccccc2CN1)C(=O)O (single isomer, unassigned)
Activity (Rattus norvegicus [6]): 20.03 mg

O=C(O)[C@H](CS)NC(=O)[C@@H]1Cc2ccccc2CN1 (H-[Tic]-Cys-OH)
Activity (Rattus norvegicus [6]): 20.91 mg

COC(=O)[C@H](Cc1ccc(O)cc1)N1C(=O)[C@@H]2Cc3ccccc3CN2C1(C)C
inhibition at 10 µM [1]: 53.1%
inhibition at 10 µM [2]: 52.2%
inhibition at 10 µM [3]: 59%
inhibition at 10 µM [4]: 25.3%
Activity (Aorta): 15.56%
Activity (Rattus norvegicus [5]): 23.71 mg

COC(=O)[C@H](C(C)C)N1C(=O)[C@@H]2Cc3ccccc3CN2C1(C)C
inhibition at 10 µM [1]: 35%
inhibition at 10 µM [2]: 32.4%
inhibition at 10 µM [3]: 34.6%
inhibition at 10 µM [4]: 30.9%
Activity (Aorta): 54.99%
Activity (Rattus norvegicus [5]): 15.66 mg
